Among the data in the RNAGym collection of RNA variant scans (doi:10.1126/science.aae0568) are yeast fitness values, retold here.

Variants at the floor of the assay were thinned out.

Sequences and labels used below:
B1: tRNA (parent)
chain: GUUCCGUUGGCGUAAUGGUAACGCGUCUCCCUCCUAAGGAGAAGACUGCGGGUUCGAGUCCCGUACGGAACG

Variants of B1 are the subject of this series. As to the kind of experiment: yeast fitness relative to wild type (ratio to wild type); higher = fitter; tRNA-Arg(CCU), competitive growth, 37 C, YPD. Summed up: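 The tRNA-Arg(CCU) gene variants were made by chemical synthesis with a 3% per-site mutation rate at 69 sites and inserted at the native genomic locus of Saccharomyces cerevisiae. After pooling, the strains were competed in YPD at 37°C for 24 hours in six parallel replicates. Gene amplicons from the start population and each end population were read by 100-nucleotide paired-end sequencing, and Darwinian fitness relative to wild type was taken from genotype frequency changes. Genotypes needed ≥ 100 starting reads, and estimates < 0.5 were set to 0.5.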
On to G6C A45G, for which the yeast fitness was determined as 0.823.
Consider G6C A21G C24G C31A G44A, for which the yeast fitness was ≤ 0.5.
G6A U16G A21G A40G A42U G67C: the yeast fitness was ≤ 0.5.
The result for G6C G18C A21G A40U C49U reads ≤ 0.5; that for G6C U13A, 0.718; that for G6A G50A C66A, ≤ 0.5.
For the variant G6C C11U C27G G41C, the yeast fitness was ≤ 0.5.
The result for G6A G41A C60G A65G reads 0.618.
On to G6C G51C G68C, for which the yeast fitness turned out to be 0.562.
Take G6C A40G C66U: the yeast fitness is ≤ 0.5.
Consider G6C A21U, for which the yeast fitness stood at 0.673.
Turning to G6A U19C C30G A69C, the yeast fitness is ≤ 0.5.
Take G6C U16G C46A: the yeast fitness turned out to be 0.599.
On to G6C A14C U54C, for which the yeast fitness was ≤ 0.5.
For the variant G6A U7G U26C G52A C55U, the yeast fitness was ≤ 0.5.
Regarding G6C A20G C61A, the yeast fitness is ≤ 0.5.
G6C A42C: the yeast fitness worked out at 0.808.
In the case of G6A U64A it was 0.71.
In the case of G6C G18A G58A it was ≤ 0.5; in that of G6C G12C A15U A21C C49U G51C U53C, ≤ 0.5; in that of G6A U13G C27U C30A G44C C46U, ≤ 0.5.
As to G6C U8C C29G C61U, the yeast fitness is ≤ 0.5.
For G6C G18C A21G A40U U47A C49U C61U A70G, the yeast fitness was ≤ 0.5.
For G6C U8A G51A A65U G67A, the yeast fitness was ≤ 0.5.
With G6A G44A C46A G52A A65U, the yeast fitness was ≤ 0.5.
Consider G6C C29G C30U G51C C66A, for which the yeast fitness turned out to be 0.686.
Consider G6C C11A U32A A42G C55U C61U, for which the yeast fitness is ≤ 0.5.
In the case of G6A U26C G44C it was ≤ 0.5; in that of G6C U8C C34G A45G A65U, ≤ 0.5.
In the case of G6A U26A, the yeast fitness was 0.95.
Consider G6A U16G A21G A40G A42U, for which the yeast fitness was determined as 0.535.
The result for G6C C34G A69C reads ≤ 0.5; that for G6C U16G G39C, ≤ 0.5.
As to G6C C11A G23U G48C, the yeast fitness was ≤ 0.5.
Consider G6C A15U A43U A65U, for which the yeast fitness is ≤ 0.5.
Take G6C G63C A69G: the yeast fitness was ≤ 0.5.
Turning to G6C U8G G10C A37G C62U U64A, the yeast fitness is 0.504.
As to G6A U16A C33G A36U, the yeast fitness was ≤ 0.5.
In the case of G6A G38C it was 0.808.
In the case of G6C U16A G23C C60U, the yeast fitness turned out to be 0.625.
Regarding G6A G50A G58A, the yeast fitness was determined as 0.698.
The result for G6C G52C A57U reads ≤ 0.5; that for G6C A21U C61G A69C, ≤ 0.5; that for G6C G58C, 1.01.
With G6C A14C C31G A42U A43G, the yeast fitness is ≤ 0.5.
Consider G6C G9A A21U U28G C34U A45C, for which the yeast fitness was ≤ 0.5.
On to G6C U16A G18C C22G, for which the yeast fitness was determined as 0.615.
On to G6C C33U G52C C55A, for which the yeast fitness is ≤ 0.5.
In the case of G6A G48C C49U, the yeast fitness worked out at 0.652.
On to G6A U54C A57U G58A A65U, for which the yeast fitness was ≤ 0.5.
Turning to G6C C34U G52C, the yeast fitness was 0.565.
As for G6C C34U C66U A70U, the yeast fitness is 0.639.
With G6C U19C U32A A42C, the yeast fitness is ≤ 0.5.
In the case of G6C U7C C31G it was ≤ 0.5.
As for G6C U7A C34U C61U, the yeast fitness turned out to be 0.658.
As to G6C G38C C60A, the yeast fitness was ≤ 0.5.
Turning to G6C C46G A70C, the yeast fitness came to 0.511.
G6C G38C C46A G67U: the yeast fitness is ≤ 0.5.
G6C A21U A36C A57G: the yeast fitness is ≤ 0.5.
Regarding G6A U35G A43C G51A, the yeast fitness is ≤ 0.5.
As for G6C G41A C62U, the yeast fitness was ≤ 0.5.
The result for G6C G17A C30U A42C A65G C66G G68A reads ≤ 0.5; that for G6C A65G C66U, 0.84.
The result for G6C A42U C49U reads 0.595; that for G6A U7A C60G, ≤ 0.5.
In the case of G6A U35G A42G G56C, the yeast fitness was ≤ 0.5.
Take G6C A14G A20C: the yeast fitness is 0.501.
In the case of G6A U13C it was 0.937; in that of G6A U13A, 0.848.
As to G6C C24U C46G, the yeast fitness was determined as 0.586.
In the case of G6C C29A C55A A65G, the yeast fitness was ≤ 0.5.
With G6C A21G A57C, the yeast fitness is ≤ 0.5.
For G6C U13C C46A, the yeast fitness was found to be 0.627.
Regarding G6C G10A A36U G63A, the yeast fitness was ≤ 0.5.
Turning to G6A U8C, the yeast fitness was found to be 0.792.
The result for G6A U8C G10C reads ≤ 0.5; that for G6C C11U A21C G52A C61A G67C, ≤ 0.5.
With G6C U7C G9C C66U, the yeast fitness is 0.546.
Take G6A G63C: the yeast fitness came out at 0.727.
The result for G6A G39A U53A reads ≤ 0.5.
On to G6C C24U A65C, for which the yeast fitness was ≤ 0.5.
G6A U35A G67C: the yeast fitness was ≤ 0.5.
The result for G6A U16A A36C A37G G56C reads ≤ 0.5.
Consider G6A U8A G44C A57U, for which the yeast fitness was ≤ 0.5.
As to G6A U8A C22G U47A A70C, the yeast fitness is ≤ 0.5.
G6C A43C G50A: the yeast fitness is ≤ 0.5.
For the variant G6A U8G U13A C30U G39C C55G, the yeast fitness is ≤ 0.5.
For the variant G6A G44C A69U, the yeast fitness came to 0.586.
Regarding G6A G48A, the yeast fitness stood at 0.886.
In the case of G6C U13A U54A A57C, the yeast fitness was ≤ 0.5.
On to G6C G23A C27U A45G U64A, for which the yeast fitness is ≤ 0.5.
For the variant G6A G51C A57G C61U A65C, the yeast fitness is ≤ 0.5.
Consider G6C U19G A43U G58C C66A, for which the yeast fitness was ≤ 0.5.
As for G6C C24A C31U G38C, the yeast fitness was ≤ 0.5.
The result for G6C G10A A36U G51C A69C reads 0.624; that for G6C C49U U53C C61G, ≤ 0.5.
The result for G6C C27U A45G U64A reads 0.67; that for G6C G10A C27A C61U A65U, ≤ 0.5.
In the case of G6A U47A A57U, the yeast fitness is ≤ 0.5.
Turning to G6A U7G G25C U53A A69C, the yeast fitness was ≤ 0.5.
As for G6C C24U, the yeast fitness was 0.751.
In the case of G6C C24U G52A it was ≤ 0.5; in that of G6C A21G C55A C61A, ≤ 0.5.
On to G6C G23C C31G, for which the yeast fitness was ≤ 0.5.
With G6C U7C G48A, the yeast fitness came to 0.614.
Regarding G6C C34G A65G, the yeast fitness was ≤ 0.5.
Regarding G6A U54A, the yeast fitness was determined as 0.674.
The result for G6A U54C reads 0.948; that for G6C U13C C31G C33A, ≤ 0.5.
Consider G6A U19G G52A, for which the yeast fitness came to 0.606.
The result for G6A U8C G18C A21C C33A reads ≤ 0.5.
Turning to G6C U16G A20C G25A A43U G50A C55U, the yeast fitness was ≤ 0.5.
For G6C A20C, the yeast fitness amounted to 0.773.
For the variant G6C A20G, the yeast fitness is 0.773.
In the case of G6C U8C C60A C62U it was ≤ 0.5; in that of G6C A42C C49U C62U, ≤ 0.5.
For G6C A37U A57C A69U A70C, the yeast fitness was ≤ 0.5.
G6A G44C G50C A57G: the yeast fitness is ≤ 0.5.
On to G6C U16C C46G C62U C66U, for which the yeast fitness is ≤ 0.5.
Turning to G6C G52A C55G, the yeast fitness is ≤ 0.5.
Consider G6A G41C C55G, for which the yeast fitness turned out to be 0.529.
With G6A U13G C22A U26A C29G C34G G50C, the yeast fitness was ≤ 0.5.
In the case of G6A U13G C27U C61G, the yeast fitness amounted to 0.667.
With G6A G52A G63A, the yeast fitness is ≤ 0.5.
In the case of G6C U19C C22A U35C A69U, the yeast fitness was ≤ 0.5.
In the case of G6C G25A A65G it was 0.595.
The result for G6C C24G C27G C29A C34U U53A A70G reads ≤ 0.5.
As to G6A U54G A65U, the yeast fitness was ≤ 0.5.
G6A U47A C61U: the yeast fitness was 0.57.
For the variant G6C A37G A70C, the yeast fitness is ≤ 0.5.
G6C C33U G38C G52C C62U: the yeast fitness was ≤ 0.5.
Regarding G6C A15G, the yeast fitness was found to be 0.808.
The result for G6C A15U reads 0.738; that for G6C G39C A45U C61U, ≤ 0.5.
The result for G6A U28G C60G reads ≤ 0.5.
In the case of G6A G48C G63C it was 0.667; in that of G6C C24U G38C A40G U47C, ≤ 0.5; in that of G6C U7G G17C G67A, ≤ 0.5.
For the variant G6C U16C A42U G52U, the yeast fitness amounted to 0.634.
With G6C G12A C33U A65G A70G, the yeast fitness was ≤ 0.5.
As for G6C G51A, the yeast fitness stood at 0.791.
In the case of G6C C34U G44A C55G C66G it was 0.649; in that of G6A U26A C30G U59C, ≤ 0.5; in that of G6C U16A G18C C22G G52C G68A, ≤ 0.5.
In the case of G6C C27U A57C A70U it was 0.537; in that of G6C A14C C29U C34G C46U C66A G68C, ≤ 0.5.
In the case of G6C C31U U35A C46G G48A C49U U64C, the yeast fitness is ≤ 0.5.
Turning to G6C C24A A69U, the yeast fitness was ≤ 0.5.
In the case of G6C C22A G41A G44C, the yeast fitness is ≤ 0.5.
Regarding G6C C55G A70C, the yeast fitness was ≤ 0.5.
With G6A U28A G51A A57U, the yeast fitness is ≤ 0.5.
In the case of G6A G44A, the yeast fitness turned out to be 0.737.
G6C U13C C24A C27G A36U: the yeast fitness was ≤ 0.5.
With G6C A65C, the yeast fitness was 0.872.
Regarding G6C C33G A36C C49A C60G A65G A70U, the yeast fitness is ≤ 0.5.
With G6C A40G A42G A57C C66U, the yeast fitness is ≤ 0.5.
As for G6C C27G U28C C62G, the yeast fitness was ≤ 0.5.
In the case of G6C C62G it was 0.688; in that of G6C C62U, 0.879.
G6C A57G A65G C66U: the yeast fitness was determined as 0.537.
Take G6C U13A C34A: the yeast fitness is ≤ 0.5.
For the variant G6C G23C, the yeast fitness stood at 0.643.
For the variant G6A U7A, the yeast fitness came out at 0.749.
With G6C C29A, the yeast fitness turned out to be 0.667.
Turning to G6C A69U, the yeast fitness worked out at 0.976.
As to G6C A69C, the yeast fitness was 0.852.
In the case of G6C A70U it was 0.823.
